Source: PubChem BioAssay (Johns Hopkins Ion Channel Center)
Shown are actives, neighbours in structure and some others; about 3.5% of the full set was active somewhere.
MrgX1 antagonist: blocks BAM8-22 activation of human MrgX1 receptor | Q96LB2 | MRGX1-HEK293 calcium flux, Fluo-4, BAM8-22 antagonism; active compounds read low | B-score at 10 µM | hit rate 1.3% among 310,000 | AID 588676;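 active = calcium-response B-score plate-corrected more than 3 library SD below zero, starting fluorescence within 5 deviations, no agonist response on first addition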;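 note: peak minus trough fluorescence over baseline after final BAM8-22 challenge near maximal dose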
Target sequence (Q96LB2 whole entry, looked up): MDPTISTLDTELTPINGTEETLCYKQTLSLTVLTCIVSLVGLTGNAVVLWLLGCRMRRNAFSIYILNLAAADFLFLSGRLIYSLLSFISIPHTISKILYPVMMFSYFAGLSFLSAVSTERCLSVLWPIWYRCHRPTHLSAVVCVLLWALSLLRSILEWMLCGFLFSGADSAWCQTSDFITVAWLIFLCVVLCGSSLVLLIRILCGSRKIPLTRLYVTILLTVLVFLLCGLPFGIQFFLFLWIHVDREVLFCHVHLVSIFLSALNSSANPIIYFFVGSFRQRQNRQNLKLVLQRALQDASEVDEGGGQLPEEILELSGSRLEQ
MrgX1 PAM: human MrgX1 positive allosteric modulation, primary screen | Q96LB2 | MrgX1-HEK293, Fluo-4 calcium flux, FDSS; active compounds read high | B-score at 10 µM | hit rate 0.63% among 310,000 | AID 588675;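 active = plate-corrected calcium response at least 3 library SD above typical, normal starting fluorescence, not activating the receptor alone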;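 note: compound read alongside a low EC10 to EC30 dose of BAM8-22 agonist; peak minus trough fluorescence over baseline measured at the second addition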
RGS4 inh: inhibitors of human RGS4; P49798; hit rate 0.45% among 310,000; B-score at 10 µM; HEK293 M3R/RGS4 inducible, Fluo-4 calcium flux; active compounds read high; triggered by carbachol at its EC20;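 active = B-score, a plate-corrected calcium signal, over three deviations above library mean, with baseline fluorescence within five deviations of library mean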;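 note: RGS4 expression induced by doxycycline in cells with stable M3 receptor; B-score is computed from the integrated fluorescence ratio over baseline after carbachol; higher B-score means a larger calcium signal and so more RGS4 inhibition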
Target sequence (P49798 whole entry, looked up): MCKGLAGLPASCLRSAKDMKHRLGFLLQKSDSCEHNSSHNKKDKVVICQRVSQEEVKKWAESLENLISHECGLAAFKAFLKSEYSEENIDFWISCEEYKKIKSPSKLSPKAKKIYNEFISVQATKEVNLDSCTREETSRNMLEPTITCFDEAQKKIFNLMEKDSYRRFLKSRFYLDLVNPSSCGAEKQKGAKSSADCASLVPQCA
RGS4 pot: RGS4 potentiation or activation; HEK293 M3R/inducible RGS4, carbachol calcium flux Fluo4; active compounds read low; B-score at 10 µM; hit rate 0.92% among 310,000;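 active = B-score of the integrated calcium signal more than 4 SD below the library mean, with starting fluorescence not abnormally high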;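 note: negative B-score means reduced calcium response which marks RGS4 activation or potentiation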
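test system = M3R-expressing HEK293 line, RGS4 induced by doxycycline | probe or stimulus = carbachol at ECmax as muscarinic agonist stimulus | timing = dye loading 30 min 37 °C, buffer rest 30 min RT | signal = calcium dye Fluo4 fluorescence | evaluation = B score from integrated fluorescence ratio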
MrgX1 ag: agonists of human MrgX1 receptor; AID 588627; MrgX1-HEK293 cells, Fluo-4 calcium fluorescence, agonist mode; active compounds read high; hit rate 0.44% among 310,000; B-score at 10 µM;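 active = calcium response B-score plate-corrected fluorescence ratio at least 3 library SD, with starting fluorescence B-score inside 5 SD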
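Test system: Stable human MrgX1 HEK293 cell line | Schedule: Overnight plating before 1 h dye loading | Read-out basis: Baseline-normalised fluorescence change ratio, B-scored | Detection: Kinetic calcium dye fluorescence, Fluo-4 NW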
RGS4 inh valid: validation of RGS4 inhibitors | shares compounds with RGS4 inh | HEK293 M3R/RGS4, carbachol calcium Fluo-4 fluorescence; carbachol added at its EC20; 0 = buffer wells, 100 = carbachol control | calcium response, % at 10 µM | hit rate 65% among 1,700 | AID 492999;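 active = duplicate-averaged calcium response above the buffer-only control mean plus 5 SD of those controls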;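 note: integrated fluorescence ratio F max minus min over baseline F0; higher response in RGS4-induced cells means RGS4 inhibition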
RGS4 uninduced: checks RGS4 inhibitor effects in non-induced HEK293 M3R cells; shares compounds with RGS4 inh; hit rate 20% among 1,900; AID 493000; activity (percent), % at 10 µM; carbachol calcium Fluo-4; submaximal (EC20) carbachol stimulus; buffer wells 0%, carbachol control wells 100%; call rule not given here;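 note: RGS4 induction absent so cells express M3R without RGS4; higher means more calcium signal and flags a non-specific hit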
M3R basal Ca ctr: second RGS4 inhibitor counter-screen in uninduced cells lacking carbachol. shares compounds with RGS4 inh. HEK293 M3R/RGS4 non-induced, Fluo-4 calcium, no carbachol; normalised: buffer wells 0%, carbachol wells 100%. calcium response (agonist-mode artifact), % at 10 µM. hit rate 22% among 1,900;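 active = duplicate-averaged calcium rise in uninduced cells above buffer wells' mean plus 5 SD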
Numbers stand for hits; . = inactive; / = not tested or not shown.

SMILES	MrgX1 antagonist	MrgX1 PAM	RGS4 inh	RGS4 pot	MrgX1 ag	RGS4 inh valid	RGS4 uninduced	M3R basal Ca ctr
COc1ccc(C(C[N+](=O)[O-])c2c(-c3ccccc3)cc3ccccn23)cc1OC (stereo not drawn)	.	.	13	.	55	12%	.	.
Cc1ccc(OCC(=O)Nc2ccccc2[N+](=O)[O-])c(Br)c1	.	.	.	.	.	/	/	/
COc1ccc(C(C[N+](=O)[O-])c2c(-c3ccccc3)cc3ccccn23)cc1 (stereo not drawn)	.	.	15	.	.	12%	.	.
COc1ccc(-c2csc(Nc3ccc(S(=O)(=O)Nc4cc(OC)nc(OC)n4)cc3)n2)cc1	.	.	5.7	.	.	18%	.	.
CC1(C)CC(=O)C(C(C2=C(O)CC(C)(C)CC2=O)c2ccc(Br)s2)C(=O)C1 (stereo not drawn)	.	.	18	.	.	88%	.	74%
O=C(CCN1CCOCC1)c1ccc(Cl)cc1	.	.	12	.	.	17%	56%	25%
CC1(c2ccccc2)CC(C)(C)n2c(O)c(C3=NC(=S)NC3=O)c3cccc1c32 (stereo not drawn)	.	.	.	.	.	/	/	/
COc1cc(C(C[N+](=O)[O-])c2c(N)n(C)c(=O)n(C)c2=O)ccc1O (stereo not drawn)	.	.	5.2	.	.	20%	.	8.0%
COc1ccc(-c2csc(NC(C)c3nc4cc(Cl)c(N5CCCCC5)cc4n3CCOCCO)n2)cc1 (stereo not drawn)	.	.	.	.	.	.	.	.
c1ccc(CCCN2CCN(c3ccccn3)CC2)cc1	.	.	.	.	.	/	/	/
Cc1cccc(N2C(=O)N3[C@@H]4c5ccccc5OC[C@@H]4[C@@H](c4ccccc4)[C@@]3(C)C2=O)c1	.	.	.	.	.	/	.	.
Cc1cccc(N=C2NC(=O)/C(=C/c3cccnc3)S2)c1C	.	.	.	.	.	/	/	/
O=C1/C(=C/c2ccc(O)c([N+](=O)[O-])c2)SC(=S)N1Cc1ccccc1	-5.7	.	7.8	.	.	11%	37%	.
O=C(NCc1ccc(/C=N\NC(=O)C(=O)Nc2ccccc2Br)o1)C(=O)Nc1ccccc1	.	.	.	.	.	/	/	/
O=[N+]([O-])c1cc(CN(CCO)CCO)ccc1O	.	.	.	.	.	/	/	/
CCOCCCNc1ncnc2c1[nH]c1ccccc12	.	.	.	.	.	/	/	/
COc1cc(/C=C2\SC(N3CCc4ccccc4C3)=NC2=O)cc(OC)c1OC	.	.	.	.	.	/	/	/
COc1ccccc1NC(=O)/C(C#N)=C/c1cccn1C	.	.	.	.	.	/	/	/
Cc1cc(C)c(C#N)c(SCC(=O)C2CC2)n1	.	.	.	.	.	/	/	/
COc1cccc(CN2CC(C(=O)N(C)CCCC3CCCC3)CCC2=O)c1 (stereo not drawn)	.	.	.	.	.	/	/	/
Cc1[nH]nc(-c2ccc(O)cc2O)c1-c1nc2ccccc2s1	.	.	7.6	.	.	21%	.	26%
Cc1ccc(C(C2=C(O)CC(C)(C)CC2=O)C2C(=O)CC(C)(C)CC2=O)s1 (stereo not drawn)	.	.	14	.	.	35%	44%	.
Cc1cc(Br)ccc1SCC(=O)OCC(=O)NC1CCCC1	.	.	.	.	.	/	/	/
S=c1[nH]nc(-c2cc(-c3ccsc3)n[nH]2)n1-c1cccc2ccccc12	.	.	6.1	.	.	11%	.	.
CC1=NN(Cc2ccccc2)C(=O)C1C(c1ccncc1)C(C#N)C#N (stereo not drawn)	.	.	4.8	.	.	7.5%	.	.
SMILES	MrgX1 antagonist	MrgX1 PAM	RGS4 inh	RGS4 pot	MrgX1 ag	RGS4 inh valid	RGS4 uninduced	M3R basal Ca ctr
CCn1cc(S(=O)(=O)Nc2ccc(Cl)cc2F)cn1	.	.	.	.	.	/	/	/
Cc1cccc(-n2nc(C)c3c(C(=O)O)cc(-c4cccs4)nc32)c1	.	.	9.5	.	.	19%	30%	.
S=C(Nc1cccc(Cl)c1)NC1CC2CCCC(C1)N2C1CCCC1 (stereo not drawn)	.	.	.	.	.	/	/	/
N#CC1=C(N)Oc2cc3ccccc3cc2C1c1cccnc1 (stereo not drawn)	.	.	.	.	.	/	/	/
CCCCN1C(=O)N(C)C2NC(=S)NC21 (stereo not drawn)	.	.	.	.	.	/	/	/
O=C(NCc1ccccc1)c1nc2c(nnn2Cc2cccc(Cl)c2)c(=O)[nH]1	.	.	4.9	.	.	22%	.	.
Cc1[nH]nc(-c2ccc(O)cc2O)c1-c1ccc(Cl)cc1	.	.	28	.	.	54%	.	32%
CC1=NOC(=O)/C1=C/c1ccc(O)c(Cl)c1	.	.	8.2	.	37	17%	.	50%
C=CCn1c(-c2cccc([N+](=O)[O-])c2)n[nH]c1=S	.	.	.	.	.	/	/	/
CSc1nc(-c2ccc(Cl)cc2)nn1C(=O)c1ccco1	.	.	5.6	.	.	.	.	.
O=C(NCc1nc(-c2ccc(C(F)(F)F)cc2)no1)Nc1ccc(OC(F)(F)F)cc1	.	.	.	.	.	/	/	/
CCCN(C(=O)Cc1c(C(=O)O)n(C)c2ccccc12)c1cccc(C)c1	.	.	6.2	.	.	12%	68%	12%
COc1ccc(C2CC(c3ccccc3)=NN2c2ccc(S(N)(=O)=O)cc2)cc1OC (stereo not drawn)	.	.	8.5	.	.	53%	66%	.
CCn1c2ccccc2c2cc(/C=N/NC(=O)c3ccccc3)ccc21	.	.	.	.	.	.	.	.
COc1ccc(C)cc1-n1nnnc1SCC(=O)Nc1cc(C)on1	.	.	.	.	.	/	/	/
CO/C=C\C=C/c1nnn(-c2ccc(Cl)cc2)n1	.	.	7.5	.	.	.	.	8.0%
COc1ccc(-c2nn(-c3ccccc3)cc2/C=C(\CC(=O)O)c2nc3ccccc3s2)cc1OC	.	.	6.2	.	.	7.5%	.	.
Cc1nc(Nc2ccccc2)sc1C(=O)c1ccc(F)cc1	.	.	.	.	.	/	/	/
CCCCC1=CC2=C(c3ccco3)C(=O)C(C)(OC(=O)c3ccc(OC)cc3)C(=O)C2=CN1CCCN(CC)CC (stereo not drawn)	.	.	.	.	.	.	.	.
O=C(CCC1CCCN(C(=O)Cn2cnnn2)C1)NCc1ccccc1F (stereo not drawn)	.	.	.	.	.	/	/	/
COc1ccccc1N1CCN(C(=O)c2ccc3[nH]c4c(c3c2)CC(C)CC4)CC1 (stereo not drawn)	.	.	.	.	.	/	/	/
O=C(CCN1CCOCC1)c1ccc(Br)cc1	.	.	8.4	.	.	29%	.	16%
